From ChEMBL document CHEMBL6092225, “Design, Synthesis, and Biological Evaluation of [1,2,5]Oxadiazolo[3,4-b]pyridin-7-ol as Mitochondrial Uncouplers for the Treatment of Obesity and Metabolic Dysfunction-Associated Steatohepatitis” (J Med Chem, 2024) come the findings set out here.

Calls of active or inactive are those of the source. No cut-off for these calls is given here.

In series [1] the test system is L6. Nature of the series: (§1) Induction of oxygen consumption rate in rat L6 cells upto 200 uM measured for 90 mins by Seahorse assay relative to BAM15. Format: functional.
Series [2] can be described thus: Induction of oxygen consumption rate in rat L6 cells measured for 90 mins by Seahorse assay. The class given is functional, cell-based.
Series [3] has as its system L6. Nature of the series: Induction of oxygen consumption rate in rat L6 cells at 10 uM measured for 90 mins in presence of oligomycin by Seahorse assay. Format: functional, cell-based. A digest of the protocol:
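L6 myoblasts in unbuffered DMEM with pyruvate and glutamine (pH 7.4) on Seahorse XF. Mitochondrial stress test: oligomycin 1 µM or vehicle injected, then compound at 10 µM, then antimycin A 10 µM plus rotenone 1 µM at set times. n = 3 wells per condition, mean ± SEM.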

A short description of series [4]: Induction of oxygen consumption rate in rat L6 cells assessed as increase in respiration at 10 uM measured for 90 mins in presence of BAM15 by Seahorse assay relative to control. The following applies: 1.5 h. Format: functional.
Series [5] is described as follows: Toxicity in C57BL/6 mouse assessed as change in body temperature at 30 to 1000 mg/kg, po measured for 24 hrs. Format: organism-based. The following applies: in vivo, dose 30-1000 mg/kg. Put shortly: (§2)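 Male C57BL/6 mice, 9 weeks old, given vehicle or compound at 30, 100, 300 or 1000 mg/kg by single oral gavage. Monitored 24 h after dosing for core temperature by rectal probe, body weight and food intake. n = 3, mean ± SEM.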

Series [6] is described as follows: Toxicity in C57BL/6 mouse assessed as change in body weight at 30 to 1000 mg/kg, po measured for 24 hrs. The following applies: in vivo, dose 30-1000 mg/kg. The class given is organism-based. A digest of the protocol: as §2
Series [7] is described as follows: Toxicity in C57BL/6 mouse assessed as change in appetite at 30 to 1000 mg/kg, po measured for 24 hrs. The class given is organism-based. The following applies: in vivo, dose 30-1000 mg/kg. Put shortly:
as §2

Series [8] is described as follows: Toxicity in C57BL/6 mouse assessed as drug tolerance upto 1000 mg/kg, po measured for 24 hrs. The class given is organism-based. The following applies: in vivo. Put shortly:
as §2

The test system of series [9] is Mus musculus. Kind of series: Effect on calorie intake in diet-induced Gubra-Amylin NASH C57BL/6 mouse model of MASH at 200 mg/kg, po. The class given is functional, organism-based. Put shortly: (§3)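 Male C57BL/6 mice, GAN diet from 5/6 weeks old for 33 weeks, then single-housed and stratified by baseline body weight and body composition. Fed GAN diet alone or GAN diet admixed with compound at 200 mg/kg for 4 weeks, fresh compound daily. Body weight and food intake measured daily, body composition weekly by EchoMRI, organs weighed at end.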

The subject of series [10] is Mus musculus. Nature of the series: Anti-obesity activity in diet-induced Gubra-Amylin NASH C57BL/6 mouse model of MASH assessed as decrease in fat mass at 200 mg/kg, po for 4 weeks by EchoMRI analysis. Format: functional, organism-based. A digest of the protocol:
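Male C57BL/6 mice kept on GAN diet for 33 weeks, then fed GAN diet with or without compound admixed at 200 mg/kg daily for 4 weeks. Fat and lean mass measured weekly by EchoMRI.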

In series [11] the test system is Mus musculus. Nature of the series: Effect on liver mass in diet-induced Gubra-Amylin NASH C57BL/6 mouse model of MASH at 200 mg/kg, po for 4 weeks. Format: functional, organism-based. Put shortly:
as §3

In series [12] the test system is Mus musculus. Nature of the series: Anti-obesity activity in diet-induced Gubra-Amylin NASH C57BL/6 mouse model of MASH assessed as decrease in plasma ALT level at 200 mg/kg, po for 4 weeks. The class given is functional, organism-based. Put shortly: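 GAN-diet male C57BL/6 mice given compound admixed in diet at 200 mg/kg daily for 4 weeks. Terminal EDTA plasma taken by cardiac puncture under isoflurane. ALT activity measured by kit assay, samples diluted 1:8 in ALT assay buffer.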

The test system of series [13] is Mus musculus. Nature of the series: Anti-obesity activity in diet-induced Gubra-Amylin NASH C57BL/6 mouse model of MASH assessed as decrease in liver triglyceride level at 200 mg/kg, po for 4 weeks. The class given is functional, organism-based. Put shortly: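 GAN-diet male C57BL/6 mice dosed 200 mg/kg daily in food for 4 weeks. Liver harvested at end, frozen in liquid nitrogen, lipid extracted. Extract heated 10 min at 37 °C, then triglyceride measured by colorimetric assay and normalized to initial grams extracted.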

In series [14] the test system is Mus musculus. Kind of series: Anti-obesity activity in diet-induced Gubra-Amylin NASH C57BL/6 mouse model of MASH assessed as decrease in NAFLD activity score at 200 mg/kg, po for 4 weeks. The class given is functional, organism-based. Put shortly: as §3
The subject of series [15] is Mus musculus. Kind of series: Effect on fibrosis stage of liver in diet-induced Gubra-Amylin NASH C57BL/6 mouse model of MASH at 200 mg/kg, po for 4 weeks. Format: functional, organism-based.
Series [16] has as its system Mus musculus. Kind of series: Anti-obesity activity in diet-induced Gubra-Amylin NASH C57BL/6 mouse model of MASH assessed at 200 mg/kg, po for 4 weeks by EchoMRI analysis.
Series [17] can be described thus: as §1. Format: functional. Particulars: 1.5 h, up to 200 µM.

Regarding `Oc1c(Nc2ccccc2-c2ccccc2)cnc2nonc12`, the result with L6 [1] was inactive. Besides, in series [2], the EC50 (in general, the concentration giving half of the maximal effect) was “Not_active”.

Consider `Oc1c(Nc2ccc(-c3cc(F)ccc3F)cc2)cnc2nonc12`, for which the outcome in the series with L6 [1] was inactive. For the same compound, the EC50 result in series [2] is listed as “Not_active”.

Consider `Oc1c(Nc2ccc(-c3cccc(Cl)c3)cc2)cnc2nonc12`, for which the Activity result in the series with L6 [3] was “Active; Action Of Drug Suggests Proton Transport Into Matrix Independent Of Atp Synthase; Activity Of Drug Requires Electron Transport Chain Activity”; in series [4], 300%; in [5], “Non-toxic”; in series [6], “Non-toxic”; in [7], “Non-toxic”; in series [8], “Non-toxic”. In addition, the Activity result in the series on Mus musculus [10] was “Active; Activity Of Drug Indicates Improved Body Composition”; with Mus musculus [11] it was “Not active; No Significant Change In Liver Mass Was Observed But Showed Improvements In Fatty Liver Disease Phenotypes”; with Mus musculus [14], “Active; The Occurence Is Due To Decreased Hepatic Steatosis”. The result in the series with Mus musculus [9] and in the series on Mus musculus [15] was inactive. Further, the result in the series with Mus musculus [12], in the series on Mus musculus [13] and in the series on Mus musculus [16] was Active.

For the compound `Oc1c(Nc2ccc(-c3cccc(Cl)c3Cl)cc2)cnc2nonc12`, the outcome in the series on L6 [1] was inactive. Also, the EC50 entry in series [2] is given as “Not_active”.

Turning to `Oc1c(Nc2ccc(-c3ccccc3F)cc2)cnc2nonc12`, in the series on L6 [1], the outcome was inactive. For the same compound, in series [2], the EC50 result is on record as “Not_active”.

The compound `Oc1c(Nc2ccc(-c3ccc(Cl)cc3)cc2)cnc2nonc12` returned an Activity in series [17] of 57%.

`Oc1c(Nc2ccc(-c3ccc(F)c(F)c3)cc2)cnc2nonc12`: the result in the series on L6 [1] was inactive. In addition, the EC50 entry in [2] is listed as “Not_active”.

For the compound `Oc1c(Nc2ccc(-c3ccc(C(F)(F)F)cc3)cc2)cnc2nonc12`, in the series with L6 [1], the outcome was inactive. Further, the EC50 entry in [2] is “Not_active”.

With `Oc1c(Nc2ccc(C(F)(F)F)nc2)cnc2nonc12`, the outcome in the series with L6 [1] was inactive. For the same compound, in series [2], the EC50 result is recorded as “Not_active”.

`Oc1c(Nc2cccc(-c3ccccc3)c2)cnc2nonc12` had an Activity in series [17] of 20%. The EC50 in [2] (read-out: EC50) is 6 µM.

`Oc1c(Nc2ccc(F)nc2)cnc2nonc12`: in the series on L6 [1], the result was inactive. The EC50 entry in series [2] is on record as “Not_active”.

Take `CC(=O)c1ccc(Nc2cnc3nonc3c2O)cc1`: in the series with L6 [1], the result was inactive. Moreover, in [2], the EC50 result is listed as “Not_active”.

Take `N#Cc1ccc(Nc2cnc3nonc3c2O)cc1`: the outcome with L6 [1] was inactive. For the same compound, the EC50 entry in series [2] was “Not_active”.

In the case of `CC1(C)c2ccccc2-c2ccc(Nc3cnc4nonc4c3O)cc21`, in the series with L6 [1], the outcome was inactive. Moreover, the concentration for a half-maximal effect (EC50) result in [2] is given as “Not_active”.

`CCCCc1ccc(Nc2cnc3nonc3c2O)cc1`: in [2] (read-out: EC50), the EC50 stood at 1 µM.

As for `Oc1c(Nc2ccc(-c3cccc(F)c3F)cc2)cnc2nonc12`, in the series on L6 [1], the outcome was inactive. Besides, the EC50 entry in series [2] is given as “Not_active”.

Take `CC(C)(C)Oc1ccc(Nc2cnc3nonc3c2O)cc1`: the Activity in series [17] worked out at 20%. Besides, the EC50 in [2] (read-out: EC50) is 6 µM.

Consider `Oc1c(-c2ccc(-c3ccc(F)cc3)cc2)cnc2nonc12`, for which, in the series with L6 [1], the outcome was inactive. Also, the EC50 entry in series [2] is on record as “Not_active”.

With `Oc1c(Nc2ccc(-c3ccc(F)cc3)cc2)cnc2nonc12`, the Activity in series [17] was 60%.
